Activity calls are given as the source filed them. No cut-off for these calls is given here.
Tests used:
[1] = molecular target: Transient receptor potential cation channel subfamily M member 8 (Rattus norvegicus, UniProt Q8R455); test: Antagonist activity at recombinant rat TRPM8 expressed in HEK293 cells assessed as inhibition of icilin-induced intracellular calcium accumulation preincubated for 5 mins followed by icilin addition by Fluo-4-AM probe-based spectrofluorimetric assay; format: cell-based
Sequence of Transient receptor potential cation channel subfamily M member 8 (Q8R455 whole entry): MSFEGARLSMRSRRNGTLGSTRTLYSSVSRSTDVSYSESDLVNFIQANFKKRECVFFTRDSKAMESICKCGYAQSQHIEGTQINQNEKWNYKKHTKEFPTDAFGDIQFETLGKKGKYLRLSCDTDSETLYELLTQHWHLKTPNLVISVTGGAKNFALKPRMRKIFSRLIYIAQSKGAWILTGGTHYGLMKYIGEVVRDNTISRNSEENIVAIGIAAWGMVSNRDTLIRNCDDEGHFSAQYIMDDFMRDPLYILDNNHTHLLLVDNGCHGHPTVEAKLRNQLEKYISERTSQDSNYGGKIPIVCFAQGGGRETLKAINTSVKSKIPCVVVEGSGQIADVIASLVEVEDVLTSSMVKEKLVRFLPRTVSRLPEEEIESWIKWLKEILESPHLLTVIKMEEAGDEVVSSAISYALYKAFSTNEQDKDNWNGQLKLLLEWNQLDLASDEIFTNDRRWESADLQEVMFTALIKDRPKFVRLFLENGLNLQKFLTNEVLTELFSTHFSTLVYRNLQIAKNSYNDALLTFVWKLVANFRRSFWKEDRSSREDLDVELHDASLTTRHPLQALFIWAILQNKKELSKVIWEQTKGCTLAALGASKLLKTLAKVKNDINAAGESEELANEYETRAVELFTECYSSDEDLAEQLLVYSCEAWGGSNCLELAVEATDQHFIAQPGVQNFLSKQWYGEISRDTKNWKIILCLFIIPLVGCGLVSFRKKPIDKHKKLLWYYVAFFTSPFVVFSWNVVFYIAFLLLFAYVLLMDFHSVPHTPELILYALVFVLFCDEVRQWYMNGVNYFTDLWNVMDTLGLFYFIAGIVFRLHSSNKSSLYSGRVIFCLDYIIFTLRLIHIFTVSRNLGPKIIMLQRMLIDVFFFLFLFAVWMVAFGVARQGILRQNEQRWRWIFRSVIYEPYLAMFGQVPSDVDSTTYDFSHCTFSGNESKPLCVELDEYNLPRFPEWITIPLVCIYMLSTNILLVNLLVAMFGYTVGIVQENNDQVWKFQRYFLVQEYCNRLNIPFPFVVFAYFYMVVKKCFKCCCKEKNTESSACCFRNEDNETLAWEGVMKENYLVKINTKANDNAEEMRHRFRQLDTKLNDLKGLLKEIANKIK
In short: (§1)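 HEK-293 cells stably expressing the listed TRP channel (human TRPV1; rat TRPM8, TRPA1, TRPV2, TRPV3 or TRPV4) were Fluo-4-AM loaded (4 µM, 1 h, 25 °C) and suspended in Tyrode's buffer pH 7.4. Compound was added 5 min before agonist: icilin 0.25 µM (TRPM8), capsaicin 0.1 µM (TRPV1), AITC 100 µM (TRPA1), LPC 3 µM (TRPV2), thymol 100 µM (TRPV3), 4α-PDD 1 µM (TRPV4). Agonist alone was taken as 100%. IC50 from sigmoidal fit, at least triplicate.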

[2] = molecular target: T1, Transient receptor potential cation channel subfamily V member 2 (Rattus norvegicus, UniProt Q9WUD2); test: Antagonist activity at recombinant rat TRPV2 expressed in HEK293 cells assessed as inhibition of LPC-induced intracellular calcium accumulation preincubated for 5 mins followed by LPC addition by Fluo-4-AM probe-based spectrofluorimetric assay; format: cell-based; in short: as §1
T1 sequence (Q9WUD2 whole entry): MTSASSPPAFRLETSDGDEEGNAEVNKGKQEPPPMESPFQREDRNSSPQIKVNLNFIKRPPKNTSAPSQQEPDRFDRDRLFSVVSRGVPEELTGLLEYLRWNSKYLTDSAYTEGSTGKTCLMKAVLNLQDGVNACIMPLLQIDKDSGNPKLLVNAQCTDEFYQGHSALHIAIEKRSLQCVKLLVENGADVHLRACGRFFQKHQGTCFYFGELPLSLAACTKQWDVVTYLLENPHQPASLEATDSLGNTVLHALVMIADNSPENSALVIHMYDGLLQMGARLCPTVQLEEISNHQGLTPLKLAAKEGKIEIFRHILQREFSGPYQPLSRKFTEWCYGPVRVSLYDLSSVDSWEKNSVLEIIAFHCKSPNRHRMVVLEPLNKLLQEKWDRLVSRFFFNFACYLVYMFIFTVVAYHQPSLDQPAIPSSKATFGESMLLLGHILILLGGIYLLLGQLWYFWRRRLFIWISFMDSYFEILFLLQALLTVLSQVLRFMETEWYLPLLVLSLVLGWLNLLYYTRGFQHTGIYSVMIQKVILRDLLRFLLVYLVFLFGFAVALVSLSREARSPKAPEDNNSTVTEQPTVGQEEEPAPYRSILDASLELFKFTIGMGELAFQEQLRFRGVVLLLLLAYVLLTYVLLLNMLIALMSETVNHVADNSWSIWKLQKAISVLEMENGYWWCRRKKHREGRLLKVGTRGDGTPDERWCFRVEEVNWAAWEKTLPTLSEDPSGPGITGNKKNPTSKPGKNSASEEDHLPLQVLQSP

[3] = molecular target: T2, Transient receptor potential cation channel subfamily V member 2 (Rattus norvegicus) (UniProt Q9WUD2); test: Antagonist activity at recombinant rat TRPV2 expressed in HEK293 cells assessed as inhibition of LPC-induced intracellular calcium accumulation up to 10 uM preincubated for 5 mins followed by LPC addition by Fluo-4-AM probe-based spectrofluorimetric assay; format: cell-based; in short: as §1
T2 sequence (whole entry): T1 sequence (Q9WUD2 whole entry)

[4] = molecular target: Transient receptor potential cation channel subfamily V member 4 (Rattus norvegicus) (UniProt Q9ERZ8); test: Antagonist activity at recombinant rat TRPV4 expressed in HEK293 cells assessed as inhibition of 4alphaPDD-induced intracellular calcium accumulation up to 10 uM preincubated for 5 mins followed by 4alphaPDD addition by Fluo-4-AM probe-based spectrofluorimetric assay; format: cell-based; in short: as §1
Sequence of Transient receptor potential cation channel subfamily V member 4 (Rattus norvegicus) (Q9ERZ8 whole entry): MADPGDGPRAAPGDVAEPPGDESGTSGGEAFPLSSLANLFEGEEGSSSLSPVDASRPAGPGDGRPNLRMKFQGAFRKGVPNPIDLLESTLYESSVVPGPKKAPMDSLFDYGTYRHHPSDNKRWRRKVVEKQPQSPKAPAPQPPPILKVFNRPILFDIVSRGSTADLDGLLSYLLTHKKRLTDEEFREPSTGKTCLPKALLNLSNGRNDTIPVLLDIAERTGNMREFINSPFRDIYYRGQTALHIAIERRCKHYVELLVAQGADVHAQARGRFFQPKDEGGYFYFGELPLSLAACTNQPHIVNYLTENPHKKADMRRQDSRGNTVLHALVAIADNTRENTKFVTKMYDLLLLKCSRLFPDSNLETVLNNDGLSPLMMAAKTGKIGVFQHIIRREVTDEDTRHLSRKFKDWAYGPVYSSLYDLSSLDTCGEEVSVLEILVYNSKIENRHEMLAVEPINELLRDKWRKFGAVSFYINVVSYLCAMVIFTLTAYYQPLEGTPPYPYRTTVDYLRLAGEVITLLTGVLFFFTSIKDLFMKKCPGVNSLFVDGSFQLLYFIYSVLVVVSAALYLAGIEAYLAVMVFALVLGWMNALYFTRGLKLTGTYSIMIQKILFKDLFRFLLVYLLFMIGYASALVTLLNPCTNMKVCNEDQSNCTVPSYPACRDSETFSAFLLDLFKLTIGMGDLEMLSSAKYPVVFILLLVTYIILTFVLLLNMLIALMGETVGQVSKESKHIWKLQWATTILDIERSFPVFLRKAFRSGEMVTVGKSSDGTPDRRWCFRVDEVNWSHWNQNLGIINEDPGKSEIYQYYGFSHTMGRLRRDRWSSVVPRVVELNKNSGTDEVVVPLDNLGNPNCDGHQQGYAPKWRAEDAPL

LNCaP = test: Cytotoxicity against human LNCAP cells assessed as inhibition of cell growth at 10 uM after 72 hrs by trypan blue assay; format: functional; details: for inhibition of growth at 10 µM: read-out: GI
In short: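 LNCaP cells were grown in RPMI-1640 with 10% FBS and given a daily dose of compound for 72 h. Cells were then counted in a Burker chamber, with cell number also estimated from dsDNA content at 4 pg DNA/cell. Dead cells were scored with 0.4% trypan blue. Statistics used ANOVA with Bonferroni's test.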

[5] = molecular target: Transient receptor potential cation channel subfamily V member 4 (Rattus norvegicus, UniProt Q9ERZ8); test: Antagonist activity at recombinant rat TRPV4 expressed in HEK293 cells assessed as inhibition of 4alphaPDD-induced intracellular calcium accumulation preincubated for 5 mins followed by 4alphaPDD addition by Fluo-4-AM probe-based spectrofluorimetric assay; format: cell-based; in short: as §1
Sequence of Transient receptor potential cation channel subfamily V member 4 (Q9ERZ8 whole entry): as above

[6] = molecular target: T3, Heat sensitive channel TRPV3 (Rattus norvegicus, UniProt Q4QYD9); test: Antagonist activity at recombinant rat TRPV3 expressed in HEK293 cells assessed as inhibition of thymol-induced intracellular calcium accumulation preincubated for 5 mins followed by thymol addition by Fluo-4-AM probe-based spectrofluorimetric assay; format: cell-based; in short: as §1
T3 sequence (Q4QYD9 whole entry): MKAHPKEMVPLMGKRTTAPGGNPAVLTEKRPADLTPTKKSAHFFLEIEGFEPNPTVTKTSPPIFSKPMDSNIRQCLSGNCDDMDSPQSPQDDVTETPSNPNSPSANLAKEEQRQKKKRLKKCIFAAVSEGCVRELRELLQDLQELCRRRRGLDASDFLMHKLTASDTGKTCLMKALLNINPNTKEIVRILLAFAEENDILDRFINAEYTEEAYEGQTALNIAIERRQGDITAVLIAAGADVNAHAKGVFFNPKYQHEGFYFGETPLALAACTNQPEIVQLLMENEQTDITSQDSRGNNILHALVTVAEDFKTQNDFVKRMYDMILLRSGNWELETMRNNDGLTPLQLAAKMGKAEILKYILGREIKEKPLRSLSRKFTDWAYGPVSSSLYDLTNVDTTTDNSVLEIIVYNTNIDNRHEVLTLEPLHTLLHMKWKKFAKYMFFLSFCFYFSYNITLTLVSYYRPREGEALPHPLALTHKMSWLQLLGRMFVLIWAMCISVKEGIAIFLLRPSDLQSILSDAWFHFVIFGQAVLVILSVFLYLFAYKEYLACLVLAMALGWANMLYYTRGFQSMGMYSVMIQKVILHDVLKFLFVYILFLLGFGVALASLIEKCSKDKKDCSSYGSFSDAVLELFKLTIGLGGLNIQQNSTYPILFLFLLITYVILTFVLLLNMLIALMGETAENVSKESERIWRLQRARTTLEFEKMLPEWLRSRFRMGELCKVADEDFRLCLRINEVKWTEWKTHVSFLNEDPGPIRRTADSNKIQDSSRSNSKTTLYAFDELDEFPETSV

[7] = molecular target: Transient receptor potential cation channel subfamily A member 1 (Rattus norvegicus) (UniProt Q6RI86); test: Antagonist activity at recombinant rat TRPA1 expressed in HEK293 cells assessed as inhibition of AITC-induced intracellular calcium accumulation up to 10 uM preincubated for 5 mins followed by AITC addition by Fluo-4-AM probe-based spectrofluorimetric assay; format: cell-based; in short: as §1
Sequence of Transient receptor potential cation channel subfamily A member 1 (Rattus norvegicus) (Q6RI86 whole entry): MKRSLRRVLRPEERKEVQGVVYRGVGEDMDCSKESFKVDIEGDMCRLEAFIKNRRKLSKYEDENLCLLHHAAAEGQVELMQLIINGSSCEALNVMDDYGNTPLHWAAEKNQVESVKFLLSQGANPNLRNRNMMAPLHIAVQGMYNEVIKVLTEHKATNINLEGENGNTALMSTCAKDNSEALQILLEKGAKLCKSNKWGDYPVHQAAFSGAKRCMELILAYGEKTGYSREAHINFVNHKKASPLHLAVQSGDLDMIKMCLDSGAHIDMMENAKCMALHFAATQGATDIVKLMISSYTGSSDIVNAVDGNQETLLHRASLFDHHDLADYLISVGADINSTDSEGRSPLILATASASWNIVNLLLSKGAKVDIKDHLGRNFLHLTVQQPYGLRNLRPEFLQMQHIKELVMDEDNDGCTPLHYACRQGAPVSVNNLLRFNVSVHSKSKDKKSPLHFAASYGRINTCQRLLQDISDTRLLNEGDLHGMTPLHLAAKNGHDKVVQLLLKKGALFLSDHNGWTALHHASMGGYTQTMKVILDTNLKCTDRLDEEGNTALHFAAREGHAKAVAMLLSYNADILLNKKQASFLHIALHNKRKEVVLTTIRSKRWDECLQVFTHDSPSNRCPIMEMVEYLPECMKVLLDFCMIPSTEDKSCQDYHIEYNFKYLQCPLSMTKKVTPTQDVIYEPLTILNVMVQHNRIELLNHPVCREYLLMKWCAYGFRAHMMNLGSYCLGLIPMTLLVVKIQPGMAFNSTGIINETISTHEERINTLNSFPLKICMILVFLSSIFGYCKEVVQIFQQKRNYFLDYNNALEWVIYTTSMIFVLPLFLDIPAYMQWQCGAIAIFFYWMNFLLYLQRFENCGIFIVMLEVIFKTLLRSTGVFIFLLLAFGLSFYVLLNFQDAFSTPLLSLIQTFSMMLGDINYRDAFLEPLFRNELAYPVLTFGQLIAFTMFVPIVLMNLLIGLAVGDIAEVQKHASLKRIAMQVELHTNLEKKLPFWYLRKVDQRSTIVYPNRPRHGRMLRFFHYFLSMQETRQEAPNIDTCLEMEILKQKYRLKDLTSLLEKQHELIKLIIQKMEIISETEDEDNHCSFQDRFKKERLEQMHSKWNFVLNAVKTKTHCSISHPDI

[8] = molecular target: T4, Heat sensitive channel TRPV3 (Rattus norvegicus) (UniProt Q4QYD9); test: Antagonist activity at recombinant rat TRPV3 expressed in HEK293 cells assessed as inhibition of thymol-induced intracellular calcium accumulation up to 10 uM preincubated for 5 mins followed by thymol addition by Fluo-4-AM probe-based spectrofluorimetric assay; format: cell-based; in short: as §1
T4 sequence (whole entry): T3 sequence (Q4QYD9 whole entry)

| SMILES | IC50 [1] [µM] | IC50 [2] [µM] | inhibition [3] | inhibition [4] | growth inhibition (GI) (LNCaP) | IC50 [5] [µM] | IC50 [6] [µM] | inhibition [7] | inhibition [8] | inhibition of growth at 10 µM (LNCaP) [%] |
| --- | --- | --- | --- | --- | --- | --- | --- | --- | --- | --- |
| COc1cc2c(cc1OC)[C@H](c1ccccc1)N(C(=O)N1CCc3cc(OC)c(OC)cc3[C@@H]1c1ccccc1)CC2 (racemic) | 0.5 | 51.9 | inactive | inactive | Active | 82.6 | > 100 | inactive | inactive |  |
| COc1cc(/C=C2\NC(=O)[C@@H]3Cc4c(OC)c(C)c(OC)c(OC)c4[C@@H](c4ccccc4)N3C2=O)c(OC)c(C)c1OC | 0.62 | 12.4 | inactive | inactive | Active | > 100 | 34.3 | inactive | inactive |  |
| COc1cc2c(cc1OC)[C@H](c1ccc(F)cc1)N(C(=O)N1CCc3cc(OC)c(OC)cc3[C@@H]1c1ccc(F)cc1)CC2 (racemic) | 0.072 | 94.3 | inactive | inactive |  | 96.2 | 72.9 | inactive | inactive | 64.3 |
| COc1cc2c(cc1OC)[C@H](c1ccc(Cl)cc1)N(C(=O)N1CCc3cc(OC)c(OC)cc3[C@@H]1c1ccc(Cl)cc1)CC2 (racemic) | 0.43 | 54.9 | inactive | inactive |  | 81.5 | > 100 | inactive | inactive | 50.4 |
